Where “and” joins values, the source holds several entries; their conditions need not be identical. Equal entries are not always repeated.
Test system: Fibroblast
Test: Multiplex assay against human fibroblast
Assay type: toxicity, cell-based
Outline: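 Tubulin, mitochondrial-mass and membrane-permeability phenotypes are per cents of healthy-nucleus cells. Cells were gated by CellPathfinder machine learning into Hoechst high-intensity objects or normal cells, normal cells into healthy, pyknosed or fragmented nuclei, and pyknosed cells into mitotic or apoptotic. Before that, live cells stained at seeding with Hoechst33342, BioTracker Green Microtubule Cytoskeleton Dye, MitoTracker Red and Annexin V Alexa Fluor 680 were imaged on a CQ1 microscope at 37°C and 5% CO2 after compound addition.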

[1] = 12 h, 1 µM, compound concentration 1 uM
[2] = 12 h, 10 µM, compound concentration 10 uM
[3] = 24 h, 1 µM, compound concentration 1 uM
[4] = 24 h, 10 µM, compound concentration 10 uM
[5] = 48 h, 1 µM, compound concentration 1 uM
[6] = 48 h, 10 µM, compound concentration 10 uM

Cl.N=C(N)NC(=O)Cc1c(Cl)cccc1Cl [GUANFACINE HYDROCHLORIDE]
Population Apoptotic (%) [1]: 44% and 28%
Population Fragmented Nuclei (%) [1]: 20% and 23%
Population Healthy Nuclei (%) [1]: 62% and 45%
Population Hoechst High Intensity Objects (%) [1]: 2%
Population Membrane Permeable-Phenotype (%) [1]: 0% and 3%
Population Mitochondria Different-Phenotype (%) [1]: 4% and 7%
Population Mitotic Cells (%) [1]: 55% and 71%
Population Normal (%) [1]: 97%
Population Pyknosed Nuclei (%) [1]: 16% and 31%
Population Tubulin-Different-Phenotype (%) [1]: 32% and 46%
Total Cell Count [1]: 167 and 149
Population Apoptotic (%) [2]: 66% and 35%
Population Fragmented Nuclei (%) [2]: 16% and 22%
Population Healthy Nuclei (%) [2]: 68% and 47%
Population Hoechst High Intensity Objects (%) [2]: 0% and 10%
Population Membrane Permeable-Phenotype (%) [2]: 1% and 5%
Population Mitochondria Different-Phenotype (%) [2]: 5%
Population Mitotic Cells (%) [2]: 33% and 64%
Population Normal (%) [2]: 99% and 89%
Population Pyknosed Nuclei (%) [2]: 15% and 29%
Population Tubulin-Different-Phenotype (%) [2]: 24% and 46%
Total Cell Count [2]: 139 and 127
Population Apoptotic (%) [3]: 58% and 45%
Population Fragmented Nuclei (%) [3]: 22% and 23%
Population Healthy Nuclei (%) [3]: 62% and 46%
Population Hoechst High Intensity Objects (%) [3]: 1% and 6%
Population Membrane Permeable-Phenotype (%) [3]: 0% and 12%
Population Mitochondria Different-Phenotype (%) [3]: 5% and 8%
Population Mitotic Cells (%) [3]: 41% and 54%
Population Normal (%) [3]: 98% and 93%
Population Pyknosed Nuclei (%) [3]: 14% and 30%
Population Tubulin-Different-Phenotype (%) [3]: 26% and 50%
Total Cell Count [3]: 169 and 130
Population Apoptotic (%) [4]: 63% and 25%
Population Fragmented Nuclei (%) [4]: 17% and 26%
Population Healthy Nuclei (%) [4]: 68% and 55%
Population Hoechst High Intensity Objects (%) [4]: 1% and 4%
Population Membrane Permeable-Phenotype (%) [4]: 0% and 13%
Population Mitochondria Different-Phenotype (%) [4]: 4% and 3%
Population Mitotic Cells (%) [4]: 36% and 75%
Population Normal (%) [4]: 98% and 95%
Population Pyknosed Nuclei (%) [4]: 14% and 18%
Total Cell Count [4]: 137 and 114
Population Apoptotic (%) [5]: 61% and 50%
Population Fragmented Nuclei (%) [5]: 25% and 33%
Population Healthy Nuclei (%) [5]: 63% and 45%
Population Hoechst High Intensity Objects (%) [5]: 1% and 3%
Population Membrane Permeable-Phenotype (%) [5]: 0% and 4%
Population Mitochondria Different-Phenotype (%) [5]: 6% and 11%
Population Mitotic Cells (%) [5]: 38% and 50%
Population Normal (%) [5]: 98% and 96%
Population Pyknosed Nuclei (%) [5]: 11% and 21%
Population Tubulin-Different-Phenotype (%) [5]: 32% and 57%
Total Cell Count [5]: 162 and 145
Population Apoptotic (%) [6]: 66% and 45%
Population Fragmented Nuclei (%) [6]: 22% and 39%
Population Healthy Nuclei (%) [6]: 67% and 41%
Population Hoechst High Intensity Objects (%) [6]: 1% and 6%
Population Membrane Permeable-Phenotype (%) [6]: 1% and 8%
Population Mitochondria Different-Phenotype (%) [6]: 6% and 2%
Population Mitotic Cells (%) [6]: 33% and 54%
Population Normal (%) [6]: 98% and 93%
Population Pyknosed Nuclei (%) [6]: 10% and 19%
Population Tubulin-Different-Phenotype (%) [6]: 24% and 67%
Total Cell Count [6]: 142 and 120
